Experimental data from ChEMBL document CHEMBL1155472, “Versatile synthesis of new cytotoxic agents structurally related to hemiasterlins” (Bioorg Med Chem Lett, 2010).
Activity calls are given as the source filed them. No cut-off for these calls is given here.

How the values were obtained:
[1] = Cytotoxicity against human UCI101 cells after 2 days by Alamar blue staining; format: functional, cell-based; settings: UCI101, 48 h
Method in brief: (§1)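 UCI-101 human ovarian cancer cells and N1–S1 rat hepatoma cells were exposed to a range of concentrations for 2 days. Growth suppression was read by Alamar blue staining, with each concentration run in triplicate, and plotted against concentration.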

[2] = Cytotoxicity against rat N1S1 cells after 2 days by Alamar blue staining; format: functional, cell-based; settings: N1-S1, 48 h; method in brief: as §1
N1S1 = assay: Cytotoxicity against rat N1S1 cells at 1 mM after 2 days by Alamar blue staining; format: functional, cell-based; method in brief: as §1
UCI101 = assay: Cytotoxicity against human UCI101 cells at 1 mM after 2 days by Alamar blue staining; format: functional, cell-based; method in brief: as §1
[3] = Inhibition of tubulin polymerization at 5 uM
Method in brief: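 Tubulin polymerization was run with a commercial polymerization assay kit, and polymerization curves were recorded over time. Colchicine and paclitaxel were run alongside as reference controls.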

[4] = Cell cycle arrest in human UCI101 cells assessed as accumulation at G2 phase at 10 nM after 16 hrs using ethidium bromide staining by FACS analysis; format: functional, cell-based
[5] = Cell cycle arrest in human UCI101 cells assessed as accumulation at G2 phase at 20 nM after 16 hrs using ethidium bromide staining by FACS analysis; format: functional, cell-based
[6] = Cell cycle arrest in human UCI101 cells assessed as accumulation at G2 phase at 25 nM after 16 hrs using ethidium bromide staining by FACS analysis; format: functional, cell-based

SMILES	IC50 [1] [µM]	IC50 [2] [µM]	Activity (N1S1)	Activity (UCI101)	Activity [4]	Activity [5]	Activity [6]	other results
C/C(=C\[C@H](C(C)C)N(C)C(=O)[C@@H](NC(=O)C(C)NC(C)(C)c1ccc2ccccc2c1)C(C)(C)C)C(=O)O (stereo partly drawn)	0.2	0.2						
C/C(=C\[C@H](C(C)C)N(C)C(=O)[C@@H](NC(=O)C(C)NC1CCCCC1)C(C)(C)C)C(=O)O (mixture of isomers)			Not toxic	Not toxic				
C/C(=C\[C@H](C(C)C)N(C)C(=O)[C@@H](NC(=O)[C@H](C)NC(C)(C)c1ccccc1)C(C)(C)C)C(=O)O	0.2	0.2						
C/C(=C\[C@H](C(C)C)N(C)C(=O)[C@@H](NC(=O)[C@@H](C)NC(C)(C)c1ccccc1)C(C)C)C(=O)O	0.02				4.7%	11%	12%	inhibition [3]: Active
CC(NC(C)(C)c1ccccc1)C(=O)N[C@H](C(=O)N(C)c1cccc(C(=O)O)c1)C(C)C (stereo partly drawn)			Not toxic	Not toxic				
C/C(=C\[C@H](C(C)C)N(C)C(=O)[C@@H](NC(=O)[C@@H](C)NC(C)(C)c1ccccc1)C(C)(C)C)C(=O)O		0.02			Active	Active	Active	Activity [3]: Active
